One block for each compound: values may come before it. Calls of active or inactive are those of the source. No cut-off for these calls is given here.
Experiments:
[1] = system: Osteoclast; settings: Rattus norvegicus, Sprague-Dawley, 10 uM
[2] = cells; settings: Rattus norvegicus, Sprague-Dawley, Osteoclast, 120 h, read-out: INH
[3] = system: Osteoclast; test: Antiosteoclastogenic activity in Sprague-Dawley rat bone marrow-derived preosteoclasts assessed as inhibition of RANKL/M-CSF-induced osteoclast formation treated on day 1 measured over day 1 to day 3 by TRAP staining; format: functional, cell-based
In short: (§1)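 Rat bone-marrow preosteoclasts were cultured with RANKL 50 ng/mL and M-CSF 20 ng/mL. Compound (10 μM) was added during defined day windows, with days 3−5 taken as the late phase. Osteoclasts were scored by TRAP staining as TRAP-positive cells with ≥3 nuclei (N = 3).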

[4] = system: Osteoclast; test: Antiosteoclastogenic activity in Sprague-Dawley rat bone marrow-derived preosteoclasts assessed as inhibition of RANKL/M-CSF-induced osteoclast formation treated on day 3 post RANKL/M-CSF induction measured over day 3 to day 5 by TRAP staining; format: functional, cell-based
In short: as §1

[5] = Cytotoxicity against Sprague-Dawley rat bone marrow-derived preosteoclasts assessed as cell viability at 10 uM incubated for 5 days measured on day 8 by MTT assay in presence of M-CSF; format: cell-based; settings: osteoclast, 120 h
In short: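 Nonadherent bone-marrow preosteoclasts were seeded at 10⁶ cells/well with M-CSF 20 ng/mL for 3 days, then treated with compound for another 5 days. After washing, cells were given MTT at 0.5 mg/mL in α-MEM for 60 min at 37 °C. Formazan was dissolved in DMSO and absorbance read at 550 nm.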

[6] = system: Osteoclast; test: Antiresorptive activity in RANKL/M-CSF-stimulated Sprague-Dawley rat bone marrow-derived preosteoclasts assessed as inhibition of osteoclast resorption area at 10 uM treated for 3 days post 5 days RANKL/M-CSF stimulation measured on day 8 by inverted microscopic analysis; format: functional
In short: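 Rat bone-marrow preosteoclasts were seeded at 10⁶ cells/well on resorbable assay plates with RANKL 50 ng/mL and M-CSF 20 ng/mL for 5 days. Both factors were then removed and compound was added for another 3 days. Cells were stripped with 1 N NaOH, and resorbed areas were photographed under an inverted microscope and quantified by image analysis.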

[7] = system: Osteoclast; test: Effect on osteoclast formation from RANKL/M-CSF-stimulated Sprague-Dawley rat bone marrow-derived preosteoclasts at 10 uM treated for 3 days post 5 days RANKL/M-CSF stimulation measured on day 8 by inverted microscopic analysis relative to control; format: functional, cell-based
[8] = target: T1, Tumor necrosis factor ligand superfamily member 11 (Mus musculus) (UniProt O35235); test: Antiosteoclastogenic activity in ICR mouse bone marrow-derived preosteoclasts assessed as inhibition of RANKL/M-CSF-induced osteoclast formation at 10 uM after 5 days by TRAP staining; format: functional, cell-based
T1 sequence (whole entry): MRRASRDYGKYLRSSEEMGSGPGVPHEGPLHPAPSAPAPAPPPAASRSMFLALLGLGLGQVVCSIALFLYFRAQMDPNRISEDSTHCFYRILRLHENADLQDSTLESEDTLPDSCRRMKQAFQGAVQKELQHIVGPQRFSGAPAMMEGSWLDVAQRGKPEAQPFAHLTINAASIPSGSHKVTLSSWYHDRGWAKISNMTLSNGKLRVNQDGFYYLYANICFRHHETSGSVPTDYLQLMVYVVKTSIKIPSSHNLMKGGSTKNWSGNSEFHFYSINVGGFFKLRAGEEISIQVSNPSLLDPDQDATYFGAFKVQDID
In short: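 They were plated at 10⁶ cells/well with RANKL (50 ng/mL), M-CSF (20 ng/mL) and compound for 5 days. Cells were fixed in 4% paraformaldehyde and TRAP-stained for 1 h at 37 °C. TRAP-positive cells with ≥3 nuclei were counted as osteoclasts.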

[9] = Cytotoxicity against cranium-derived preosteoblasts (unknown origin) assessed as inhibition of bone mineralized nodule formation after 2 weeks by alizarin red staining assay in presence of beta-glycerophosphate and L-ascorbic acid; format: cell-based; settings: osteoblast, 336 h
In short: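 Cranium-derived preosteoblasts were grown in α-MEM with 10% FBS. Mineralisation was induced with 10 mM β-glycerophosphate and 50 μg/mL L-ascorbic acid, with or without compound, for 2 weeks. Cells were fixed in ice-cold 75% ethanol for 30 min and stained with 40 mM alizarin red (pH 4.2). Stain was quantified at 550 nm against a standard curve.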

[10] = Cytotoxicity against cranium-derived preosteoblasts (unknown origin) assessed as effect on cell viability after 24 hrs by MTT assay; format: cell-based; settings: osteoblast
In short: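 Osteoblasts were plated for 24 h, then exposed to compound for another 24 h. Viability was measured by MTT at 0.5 mg/mL in α-MEM for 60 min at 37 °C, with DMSO solubilisation and absorbance at 550 nm.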

[11] = system: RAW264.7; test: Inhibition of osteoclast formation in mouse RAW264.7 cells; format: functional, cell-based
[12] = target: T1, Tumor necrosis factor ligand superfamily member 11 (Mus musculus); test: Inhibition of RANKL-induced IKK phosphorylation in mouse RAW264.7 cells at 10 uM preincubated for 2 hrs followed by RANKL induction measured over 60 mins by Western blot analysis; format: cell-based
In short: (§2)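 Confluent RAW264.7 cells were pretreated with compound (10 μM) for 2 h, then stimulated with RANKL 50 ng/mL for various times. Lysates (30 μg protein per lane) were run on 10% SDS gels and transferred to PVDF. Blots were probed overnight at 4 °C with antibodies to phospho- and total IKKα/β and p65, with actin as control, followed by HRP secondary antibodies.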

[13] = target: Transcription factor p65 (Mus musculus) (UniProt Q04207); test: Inhibition of RANKL-induced P65 phosphorylation in mouse RAW264.7 cells at 10 uM preincubated for 2 hrs followed by RANKL induction measured over 60 mins by Western blot analysis; format: cell-based
In short: as §2

[14] = system: Mus musculus; test: Antiosteoporosis activity in ovariectomized ICR mouse assessed as inhibition of ovariectomy-induced reduction of trabecular bone volume relative to tissue volume at 10 mg/kg, sc administered for 5 days/week for 30 days measured on day 30 by microcomputed tomographic analysis; format: functional, organism-based; settings: Trabecula
In short: (§3)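 Female ICR mice (12 weeks old) were bilaterally ovariectomized or sham-operated. Starting 2 days post-surgery, they were dosed s.c. at 10 mg/kg, 5 days/week, or given vehicle for 30 days. Tibiae were fixed in 4% paraformaldehyde and scanned by μCT. BV/TV, Tb.N and Tb.Th were quantified 0.5−1.5 mm distal to the proximal growth plate.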

[15] = system: Mus musculus; test: Antiosteoporosis activity in ovariectomized ICR mouse assessed as inhibition of ovariectomy-induced reduction of trabecular bone number at 10 mg/kg, sc administered for 5 days/week for 30 days measured on day 30 by microcomputed tomographic analysis; format: functional, organism-based; settings: Trabecula
In short: as §3

[16] = system: Mus musculus; test: Antiosteoporosis activity in ovariectomized ICR mouse assessed as inhibition of ovariectomy-induced reduction of trabecular thickness at 10 mg/kg, sc administered for 5 days/week for 30 days measured on day 30 by microcomputed tomographic analysis; format: functional, organism-based; settings: Trabecula
In short: as §3

[17] = system: Mus musculus; test: Antiosteoporosis activity in ovariectomized ICR mouse assessed as inhibition of ovariectomy-induced reduction of trabecular bone number at 10 mg/kg, sc administered for 5 days/week for 30 days measured on day 30 by Hematoxylin and eosin staining; format: functional, organism-based; settings: Trabecula
In short: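 Ovariectomized or sham-operated female ICR mice were dosed s.c. at 10 mg/kg, 5 days/week, for 30 days. Tibiae taken on day 30 were fixed in 4% paraformaldehyde at 4 °C for 48 h and decalcified in 10% Na2EDTA at 4 °C for 14 days. They were then paraffin-embedded, cut longitudinally at 4 μm and stained with hematoxylin−eosin.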

[18] = system: Mus musculus; test: Antiosteoporosis activity in ovariectomized ICR mouse assessed as inhibition of ovariectomy-induced C-terminal telopeptides of type-1 collagen level in serum at 10 mg/kg, sc administered for 5 days/week for 30 days measured on day 30 by enzyme immunoassay; format: functional, organism-based
In short: (§4)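 Twelve-week-old female ICR mice were bilaterally ovariectomized under isoflurane, with sham-operated controls. From 2 days after surgery, mice received s.c. compound or vehicle 5 days/week for 30 days. On day 30, serum was prepared by centrifugation at 1500g for 15 min. CTx was measured with a RatLaps EIA (N = 8) and osteocalcin with a Rat-MID osteocalcin EIA (N = 9).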

[19] = system: Mus musculus; test: Antiosteoporosis activity in ovariectomized ICR mouse assessed as inhibition of ovariectomy-induced osteocalcin level in serum at 10 mg/kg, sc administered for 5 days/week for 30 days measured on day 30 by enzyme immunoassay; format: functional, organism-based
In short: as §4

Sequence of Transcription factor p65 (Mus musculus) (Q04207 whole entry): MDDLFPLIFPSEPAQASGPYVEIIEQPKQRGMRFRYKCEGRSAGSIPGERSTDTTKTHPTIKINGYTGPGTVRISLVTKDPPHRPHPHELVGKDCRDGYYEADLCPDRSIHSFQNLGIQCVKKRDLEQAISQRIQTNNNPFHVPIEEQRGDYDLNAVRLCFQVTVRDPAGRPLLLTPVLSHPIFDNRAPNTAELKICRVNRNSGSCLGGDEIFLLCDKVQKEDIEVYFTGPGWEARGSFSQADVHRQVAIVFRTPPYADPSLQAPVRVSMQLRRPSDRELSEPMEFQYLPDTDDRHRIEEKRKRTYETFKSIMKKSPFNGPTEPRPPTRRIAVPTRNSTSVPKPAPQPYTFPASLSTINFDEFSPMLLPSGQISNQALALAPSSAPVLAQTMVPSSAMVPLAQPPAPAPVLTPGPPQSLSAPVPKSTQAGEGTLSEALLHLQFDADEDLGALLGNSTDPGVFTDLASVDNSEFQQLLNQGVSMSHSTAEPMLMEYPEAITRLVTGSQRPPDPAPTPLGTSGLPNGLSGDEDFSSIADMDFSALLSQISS

SMILES: NCCCC(O)(P(=O)(O)O)P(=O)(O)O
inhibition [1]: Active

SMILES: O=C(O)c1ccc(-c2nn(Cc3ccccc3)c3ccccc23)o1
inhibition at 10 µM [2]: 20%

SMILES: CC(=O)OCc1ccc(-c2nn(Cc3ccccc3)c3ccccc23)o1
inhibition at 10 µM [2]: 20%

SMILES: CC(C)(C)C(=O)OCc1ccc(-c2nn(Cc3ccccc3)c3ccccc23)o1
inhibition at 10 µM [2]: 20%

SMILES: CON(C)C(=O)c1ccc(-c2nn(Cc3ccccc3)c3ccccc23)o1
inhibition at 10 µM [2]: 20%

inhibition [13]: Active
SMILES: CN(C)CCOC(=O)c1ccc(-c2nn(Cc3ccccc3)c3ccccc23)o1
inhibition [3]: Dose-dependent effect
inhibition [4]: Dose-dependent effect
Activity [5]: Non-toxic
inhibition at 10 µM [6]: > 75%
Activity [7]: inactive
inhibition [8]: Active
Activity [9]: Non-toxic
Activity [10]: Non-toxic
inhibition [11]: Active
inhibition [12]: Active
inhibition [14]: Active
inhibition [15]: Active
inhibition [16]: Active
inhibition [17]: Active
inhibition [18]: Active
inhibition [19]: Active
inhibition at 10 µM [2]: > 90%

SMILES: CC(=O)c1ccc(-c2nn(Cc3ccccc3)c3ccccc23)o1
inhibition at 10 µM [2]: 20%

SMILES: OCCc1ccc(-c2nn(Cc3ccccc3)c3ccccc23)o1
inhibition at 10 µM [2]: 20%
